In ChEMBL document CHEMBL1152193, “Structure-activity relationships of natural and non-natural amino acid-based amide and 2-oxoamide inhibitors of human phospholipase A(2) enzymes” (Bioorg Med Chem, 2008):

Experiments:
[1] = target: T1, Cytosolic phospholipase A2 (Homo sapiens) (UniProt P47712); experiment: Inhibition of human group 4A cytosolic Ca2+-dependent phospholipase A2 at 0.091 mole fraction by modified Dole assay
T1 sequence (whole entry): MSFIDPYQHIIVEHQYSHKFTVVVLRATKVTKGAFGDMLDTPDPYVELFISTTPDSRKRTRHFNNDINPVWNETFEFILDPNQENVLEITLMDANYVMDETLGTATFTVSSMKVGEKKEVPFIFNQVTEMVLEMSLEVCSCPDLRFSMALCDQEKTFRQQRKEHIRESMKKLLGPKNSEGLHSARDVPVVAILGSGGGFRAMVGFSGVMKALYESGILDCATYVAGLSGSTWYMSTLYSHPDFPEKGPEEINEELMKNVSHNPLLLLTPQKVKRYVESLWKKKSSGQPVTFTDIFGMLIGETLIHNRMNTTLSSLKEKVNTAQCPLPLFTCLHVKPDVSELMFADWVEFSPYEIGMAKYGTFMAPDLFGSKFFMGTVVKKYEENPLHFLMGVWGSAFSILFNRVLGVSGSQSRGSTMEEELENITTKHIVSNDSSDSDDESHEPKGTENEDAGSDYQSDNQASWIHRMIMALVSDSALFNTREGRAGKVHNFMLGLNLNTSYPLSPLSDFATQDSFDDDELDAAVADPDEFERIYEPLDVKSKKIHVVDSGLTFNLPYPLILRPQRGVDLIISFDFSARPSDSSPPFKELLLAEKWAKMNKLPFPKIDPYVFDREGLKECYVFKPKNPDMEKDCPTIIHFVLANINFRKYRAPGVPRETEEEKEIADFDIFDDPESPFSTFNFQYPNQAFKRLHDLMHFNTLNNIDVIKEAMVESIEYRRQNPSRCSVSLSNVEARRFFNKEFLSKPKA
Summary of the method: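 Buffer: 100 mM HEPES pH 7.5, 90 μM CaCl2, 2 mM DTT, 0.1 mg/ml BSA. Inhibitor present at 0.091 mole fraction of the total substrate interface; percent inhibition determined.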

[2] = target: T2, 85/88 kDa calcium-independent phospholipase A2 (Homo sapiens) (UniProt O60733); experiment: Inhibition of human group 6A cytosolic Ca(2+)-independent phospholipase A2 at 0.091 mole fraction by modified Dole assay
T2 sequence (whole entry): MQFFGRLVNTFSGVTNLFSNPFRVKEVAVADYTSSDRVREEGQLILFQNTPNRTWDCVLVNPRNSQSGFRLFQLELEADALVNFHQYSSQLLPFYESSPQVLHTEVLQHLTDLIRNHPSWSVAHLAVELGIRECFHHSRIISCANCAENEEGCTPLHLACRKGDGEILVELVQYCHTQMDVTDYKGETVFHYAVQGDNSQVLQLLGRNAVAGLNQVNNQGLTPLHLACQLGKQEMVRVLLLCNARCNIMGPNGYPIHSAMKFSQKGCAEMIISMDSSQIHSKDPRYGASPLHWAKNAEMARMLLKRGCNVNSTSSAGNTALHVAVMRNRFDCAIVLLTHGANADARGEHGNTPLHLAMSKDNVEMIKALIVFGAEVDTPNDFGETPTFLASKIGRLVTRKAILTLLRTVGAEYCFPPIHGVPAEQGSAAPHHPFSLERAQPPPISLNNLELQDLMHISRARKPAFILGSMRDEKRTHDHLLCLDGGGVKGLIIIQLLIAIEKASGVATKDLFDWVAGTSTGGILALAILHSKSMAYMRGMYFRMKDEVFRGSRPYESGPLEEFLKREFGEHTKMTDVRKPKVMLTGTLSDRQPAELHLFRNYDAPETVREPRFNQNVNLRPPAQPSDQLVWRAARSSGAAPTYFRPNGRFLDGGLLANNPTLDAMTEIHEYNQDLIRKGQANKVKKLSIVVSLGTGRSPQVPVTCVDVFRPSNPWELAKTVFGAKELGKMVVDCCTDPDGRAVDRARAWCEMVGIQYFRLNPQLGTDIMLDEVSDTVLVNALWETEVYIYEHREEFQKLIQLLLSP

[3] = target: T3, Phospholipase A2 group V (Homo sapiens) (UniProt P39877); experiment: Inhibition of human group 5 Ca2+-dependent secretory phospholipase A2 at 0.091 mole fraction by modified Dole assay
T3 sequence (whole entry): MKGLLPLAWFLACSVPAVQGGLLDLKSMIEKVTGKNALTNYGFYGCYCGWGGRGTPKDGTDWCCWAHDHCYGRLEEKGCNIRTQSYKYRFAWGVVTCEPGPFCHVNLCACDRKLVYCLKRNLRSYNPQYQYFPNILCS

SMILES | inhibition [1] | inhibition [2] | inhibition [3]
CCCCCCCCCCCCCCC(=O)C(=O)NCCCC(=O)OCc1ccccc1 | 35% | < 25% | 38%
CCCCCCCCCCCCCCC(=O)C(=O)N[C@@H](CCCC)CCCCC(=O)OCC | 62% | 66% | < 25%
COC(=O)CNC(=O)CCCCCCc1ccccc1 | < 25% | < 25% | < 25%
COC(=O)CNC(=O)C(=O)CCCCCCc1ccccc1 | 54% | 31% | 30%
CCCC[C@H](CCC(=O)O)NC(=O)CCCCCCc1ccccc1 | < 25% | < 25% | 95%
CCCCCCCCCCCCCCC(=O)C(=O)N[C@H](/C=C/C=C/C(=O)O)CCCC | 85% | < 25% | < 25%
CCCCCCCCCCCCCCC(=O)C(=O)N[C@@H](C)CCC(=O)OC(C)(C)C | 85% | 72% | 87%
CC(C)(C)OC(=O)CCNC(=O)C(=O)CCCCCCc1ccccc1 | 82% | 81% | 69%
CCCCCCCCCCCCCCC(=O)C(=O)Nc1ccc(C(=O)OCC)cc1 | 87% | < 25% | 78%
CCCC[C@@H](CCC(=O)O)NC(=O)CCCCCCc1ccccc1 | < 25% | < 25% | < 25%
CC(C)(C)OC(=O)CCNC(=O)CCCCCCc1ccccc1 | 36% | 57% | 66%
CCCCCCCCCCCCCCC(=O)C(=O)N[C@H](/C=C/C=C/C(=O)OCC)CCCC | 64% | 74% | 52%

More lines, now with the values ahead:

inhibition [1] | inhibition [2] | inhibition [3] | SMILES
< 25% | < 25% | 48% | CCCCCCCCCCCCCCC(=O)C(=O)NCCC(=O)OC
74% | 62% | 72% | CCCCCCCCCCCCCCC(=O)C(=O)NCCCCC(=O)OC(C)(C)C
53% | 63% | 38% | C=CCOC(=O)CCCNC(=O)C(=O)CCCCCCCCCCCCCC
< 25% | < 25% | 42% | CCCCCCCCCCCCCCC(=O)C(=O)NCCCCC(=O)OC
62% | 51% | 64% | CCCCCCCCCCCCCCC(=O)C(=O)NCCCCOCC
31% | 35% | 47% | CCCCCCCCCCCCCCC(=O)C(=O)NCCCCC(=O)OCC
62% | 45% | 52% | CCCCCCCCCCCCCCC(=O)C(=O)NCC(=O)OC
32% | < 25% | < 25% | CCCCCCCCCCCCCCC(=O)C(=O)NCCCC(=O)CCCC
44% | 51% | 59% | CCCCCCCCCCCCCCC(=O)C(=O)NCCC(=O)OCC
80% | 53% | 82% | CCCCCCCCCCCCCCC(=O)C(=O)NCC(=O)OC(C)(C)C
79% | 54% | 72% | CCCCCCCCCCCCCCC(=O)C(=O)NCCC(=O)OC(C)(C)C
87% | 78% | 86% | CCCCCCCCCCCCCCC(=O)C(=O)N[C@@H](CCCC)CCC(=O)OC
83% | 65% | 65% | CCCCCCCCCCCCCCC(=O)C(=O)N[C@H](CCC(=O)OC)CC(C)C
74% | 62% | 62% | CCCCCCCCCCCCCCC(=O)C(=O)NCC(=O)OCC
